CHOP inhibitor: inhibitors of CHOP promoter induction, primary screen, cell-based, unfolded protein response, luciferase reporter; AID 2732, 2010; inhibition, % at 10 µM; 220,000 compounds, 3.8% hits; CHO-K1 CHOP-promoter luciferase, tunicamycin-induced, 15-18 h;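 active = compounds that reduced the stress-induced luciferase reporter signal by more than about 70% of percent inhibition, limit read from the data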
UPR XBP1 act: activators of adaptive XBP1 UPR arm, primary screen, cell-based, CHO-XBP1 luciferase reporter, luminescence, uHTS. IRE1-XBP1 UPR activation; percent of tunicamycin response, DMSO as zero. activation, % at 20 µM. 330,000 compounds, 0.33% hits. AID 463104, 2010;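 active = versus positive control, 20 µM dose yields 30% or more activation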
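incubation = overnight seeding at 37 °C, 6 h compound treatment at 37 °C | assay system = CHO-XBP1 cells stably carrying IRE1-XBP1-driven luciferase reporter | input = 1000 cells per well | detection = luciferase luminescence | dosing = single point, 20 µM final compound, 1% DMSO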
Beta2AR agonist: beta2AR agonists driving receptor internalization, primary screen, cell-based, FAP fluorogen, flow cytometry | Beta-2 adrenergic receptor (Homo sapiens), P07550 | Am2.2-beta2AR cells | response, % (concentration not given with the values) | 340,000 compounds, 0.43% hits;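 active = response above a set limit, near 3 SD of response in nonfluorescent compounds, cut at about 42% in these data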
CHOP UPR activ: activators of apoptotic CHOP UPR arm, primary screen, cell-based, CHO-CHOP luciferase reporter, luminescence, uHTS; UPR activation; percent of tunicamycin response over DMSO baseline; AID 449763, 2010; activation, % at 10 µM; 330,000 compounds, 0.34% hits;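 active = at 10 µM dose, activation of 40% or more, normalized to positive control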
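Assay system: CHO cells with stable CHOP pathway luciferase reporter; Buffer or medium: F12 plus 10% serum; Times: 16-18 h cell attachment, then 6 h compound exposure, 37 °C; Signal: luciferase luminescence; Read-out basis: percent activation relative to tunicamycin control; Control set: tunicamycin high control, DMSO low control.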
VLA-4 inh: inhibition in human VLA-4 binding assay, primary screen, VLA-4 allosteric modulator project, MLPCN library, flow cytometry, VLA-4 expressing cells; Integrin alpha-4 (Homo sapiens), P13612; ligand binding flow cytometry; inhibition, % (about 7 µM as worked out from the volumes in the protocol); 330,000 compounds, 0.2% hits; AID 2557, 2010; in the data active = inhibition above about 50%
Target sequence (P13612 whole entry, looked up): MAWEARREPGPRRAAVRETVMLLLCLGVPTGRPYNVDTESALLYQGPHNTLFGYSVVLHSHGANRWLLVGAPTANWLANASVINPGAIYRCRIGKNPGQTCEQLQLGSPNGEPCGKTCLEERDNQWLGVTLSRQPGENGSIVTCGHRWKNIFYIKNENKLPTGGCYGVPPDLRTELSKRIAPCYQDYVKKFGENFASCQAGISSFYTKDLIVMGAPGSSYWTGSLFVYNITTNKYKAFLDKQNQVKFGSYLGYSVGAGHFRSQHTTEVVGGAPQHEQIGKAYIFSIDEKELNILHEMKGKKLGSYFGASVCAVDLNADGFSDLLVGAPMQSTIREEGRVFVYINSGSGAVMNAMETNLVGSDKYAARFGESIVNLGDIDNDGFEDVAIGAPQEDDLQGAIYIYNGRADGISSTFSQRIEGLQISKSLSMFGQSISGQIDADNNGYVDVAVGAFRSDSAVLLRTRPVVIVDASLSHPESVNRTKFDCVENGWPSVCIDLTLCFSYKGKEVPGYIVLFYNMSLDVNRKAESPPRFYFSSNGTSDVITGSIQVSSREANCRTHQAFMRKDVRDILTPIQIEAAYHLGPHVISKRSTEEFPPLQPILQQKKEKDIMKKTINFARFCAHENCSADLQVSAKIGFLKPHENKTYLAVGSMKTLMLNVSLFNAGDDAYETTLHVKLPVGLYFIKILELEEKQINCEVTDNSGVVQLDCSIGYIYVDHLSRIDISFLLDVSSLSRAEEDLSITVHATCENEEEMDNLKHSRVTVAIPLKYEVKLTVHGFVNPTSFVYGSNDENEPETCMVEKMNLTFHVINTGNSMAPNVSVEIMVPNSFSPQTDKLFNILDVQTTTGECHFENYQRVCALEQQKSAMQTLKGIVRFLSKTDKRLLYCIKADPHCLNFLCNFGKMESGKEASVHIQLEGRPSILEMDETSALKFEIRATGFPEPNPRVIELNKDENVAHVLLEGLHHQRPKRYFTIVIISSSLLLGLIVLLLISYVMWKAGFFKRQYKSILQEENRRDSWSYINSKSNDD
Large screens that a line does not name were inactive. The entries come from a sample that favours hits as a whole.

CCOC(=O)c1c(NC(=O)CN2CCCCC2)sc2c1CCN(C(=O)OCC)C2	CHOP inhibitor 81.4
Cc1ccc(CSC2=NCCN2S(=O)(=O)c2ccc(F)cc2)cc1	none (no result: CHOP inhibitor)
Cc1cc(Cl)c(S(=O)(=O)N2CCSCC2)cc1OCC(=O)NC1CCCCC1	none
COc1ccc(-c2nn(-c3ccccc3)cc2/C=C/C(=O)N2CCN(c3ccccn3)CC2)cc1	Beta2AR agonist 55
CC(C)C[C@H](NC(=O)c1nc[nH]c1C(=O)N1CCc2ccccc2C1)C(=O)OCc1ccccc1	CHOP inhibitor 92
COc1ccc(C(=O)NCCc2nnc3ccc(SCC(=O)NCCc4ccc(OC)c(OC)c4)nn23)cc1	none (no result: CHOP inhibitor)
CCc1ccc(NC(=O)c2ccc(F)c(S(=O)(=O)N(CC)c3ccccc3)c2)cc1	CHOP inhibitor 77
CCCN(CC(=O)Nc1ccccc1Br)CC(=O)Nc1ccc(F)c(F)c1F	none
O=[N+]([O-])c1cccc(S(=O)(=O)Nc2ccc3cn[nH]c3c2)c1	none (no result: CHOP inhibitor)
Cc1cccc(-c2noc(CSc3ccccc3)n2)c1	CHOP inhibitor 70.5
Cc1nn(C(=O)c2ccco2)c(C)c1Sc1ccc([N+](=O)[O-])cc1	none
CCOC(=O)c1c(-c2ccccc2)oc2ccc(O)cc12	none (no result: CHOP inhibitor)
Nc1c(N2CCOCC2)cc(Cl)c2nonc12	Beta2AR agonist 46
Cc1ccc2c([N+](=O)[O-])cccc2n1	none
CCSc1n[nH]c2nc3c(c(=O)n12)C1(CCCC1)Cc1ccccc1-3	CHOP inhibitor 88
COc1ccc(N2C(=O)CC(c3ccc(OC(C)C)cc3)C2=O)cc1 (centres undefined)	CHOP inhibitor 73.1
Cc1ccc(N2C(=O)C3ON(c4ccccc4)C(CC(C)C)C3C2=O)cc1 (centres undefined)	none
Cc1c(N=C2C=CC(=O)c3ccccc32)c(=O)n(-c2ccccc2)n1C	Beta2AR agonist 44 (no result: UPR XBP1 act, CHOP UPR activ, VLA-4 inh)
O=C(O)[C@H](Cc1c[nH]c2ccccc12)Nc1ncccc1[N+](=O)[O-]	none (no result: CHOP inhibitor)
CCc1ccc(N(CC)C(=O)c2ccc3c(Cl)c4c(nc3c2)CCC4)cc1	CHOP inhibitor 87
Cc1ccccc1-c1nc(CN2CCC(C(=O)NCCC3=CCCCC3)CC2)c(C)o1	CHOP inhibitor 71
Cc1ccc(S(=O)(=O)N2CCOCC2)cc1NC(=O)c1cc([N+](=O)[O-])ccc1N1CCOCC1	none (no result: CHOP inhibitor)
N/C(CC(=O)NC1CCCCC1)=N\OCC(=O)Nc1ccc(Cl)c(Cl)c1	none
COc1ccc(CCN2CCCn3c2nc2c3c(=O)n(C)c(=O)n2C)cc1OC	none (no result: CHOP inhibitor, VLA-4 inh)
Oc1ccc(Cl)cc1C1=NNC(c2cc(Br)cc3c2OCOC3)C1 (centres undefined)	CHOP inhibitor 79
Clc1nssc1=Nc1nncs1	none (no result: CHOP inhibitor)
CCOc1ccccc1OCCCC(=O)NNC(=O)c1nn(C)c(=O)c2ccccc12	none (no result: CHOP inhibitor)
CC(=O)c1ccc(N2CCN(C(=O)c3ccc(NC4=NC5CS(=O)(=O)CC5S4)cc3)CC2)cc1 (centres undefined)	none (no result: CHOP inhibitor)
Fc1ccc(CN2CCN(C(=S)NCCc3ccccc3)CC2)c(Cl)c1	CHOP inhibitor 85
O=S(=O)(NCCSc1ccc(Cl)cc1)c1ccc(F)cc1	CHOP inhibitor 71
COc1ccc(-c2nc(CSCC(=O)N3CCN(c4cccc(C)c4)C(C)C3)c(C)o2)cc1OC (centres undefined)	CHOP inhibitor 76.4
COc1ccc(CNC(=O)Cc2ccc(NC(=O)C3=C(C)OCCS3)cc2)cc1	none (no result: CHOP inhibitor)
O=C(Cc1ccccc1)N/N=C/c1cc(Br)c(Br)o1	CHOP inhibitor 76.1
COC(=O)c1ccccc1NC(=O)c1ccccc1OC	none
CCCN1CCN(C(=O)CCc2nnc3ccc(N4CCN(c5cccc(OC)c5)CC4)nn23)CC1	none (no result: CHOP inhibitor)
CSCCC(NC(=O)c1ccccc1Cl)C(=O)Nc1ccncc1 (centres undefined)	none (no result: CHOP inhibitor, VLA-4 inh)
S=C(NNc1ccnc2cc(Cl)ccc12)Nc1ccc(Cl)cc1Cl	CHOP inhibitor 96
COc1ccc(Nc2nc(N3CCCCC3)c3ccccc3n2)cc1	CHOP inhibitor 82.0
COc1ccc(Oc2nc3ccccc3nc2C(F)(F)F)cc1	CHOP inhibitor 70.4
COc1ccc(S(=O)(=O)N2CCC(N3CCCCC3)CC2)cc1	none
Cc1ccc(S(=O)(=O)Nc2ccc3ccccc3c2)cc1	none (no result: CHOP inhibitor, UPR XBP1 act, CHOP UPR activ, VLA-4 inh)
CC1(C)Oc2ccc3ccc(=O)oc3c2/C(=C/Nc2ccccn2)C1=O	CHOP inhibitor 92.0

From PubChem BioAssay
